In ChEMBL document CHEMBL2429834, “Potent histone deacetylase inhibitors derived from 4-(aminomethyl)-N-hydroxybenzamide with high selectivity for the HDAC6 isoform” (J Med Chem, 2013):
≈ marks a conversion by molar mass, not a printed value.

Experiments:
Homo sapiens = species: Homo sapiens; assay: Selectivity ratio of IC50 for full length C-terminal His6x-tagged recombinant human HDAC8 to IC50 for N-terminal GST-tagged recombinant HDAC6 (unknown origin)
Histone deacetylase 11 = molecular target: T1, Histone deacetylase 11 (Homo sapiens, UniProt Q96DB2); assay: Inhibition of full length N-terminal GST-tagged recombinant human HDAC11 expressed in baculovirus using Arg-His-Lys-Lys (Ac) as substrate after 1 hr by fluorescence plate reader analysis
T1 sequence (Q96DB2 whole entry): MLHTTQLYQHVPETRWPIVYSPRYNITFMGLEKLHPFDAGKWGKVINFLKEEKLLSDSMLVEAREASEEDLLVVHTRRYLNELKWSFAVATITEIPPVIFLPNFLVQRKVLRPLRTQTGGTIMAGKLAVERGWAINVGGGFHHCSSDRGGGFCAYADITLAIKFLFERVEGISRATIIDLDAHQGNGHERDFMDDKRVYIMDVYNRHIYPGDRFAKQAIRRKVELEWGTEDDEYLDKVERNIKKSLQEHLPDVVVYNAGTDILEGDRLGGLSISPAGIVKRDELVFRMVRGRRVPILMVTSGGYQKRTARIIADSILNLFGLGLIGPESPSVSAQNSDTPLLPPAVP

[1] = molecular target: T2, Protein deacetylase HDAC6 (Homo sapiens) (UniProt Q9UBN7); assay: Inhibition of HDAC6 in human HeLa cells assessed as inhibition of acetyl histone hydrolysis at 10 uM after 24 hrs by immunofluorescence assay relative to control; type: cell-based
T2 sequence (whole entry): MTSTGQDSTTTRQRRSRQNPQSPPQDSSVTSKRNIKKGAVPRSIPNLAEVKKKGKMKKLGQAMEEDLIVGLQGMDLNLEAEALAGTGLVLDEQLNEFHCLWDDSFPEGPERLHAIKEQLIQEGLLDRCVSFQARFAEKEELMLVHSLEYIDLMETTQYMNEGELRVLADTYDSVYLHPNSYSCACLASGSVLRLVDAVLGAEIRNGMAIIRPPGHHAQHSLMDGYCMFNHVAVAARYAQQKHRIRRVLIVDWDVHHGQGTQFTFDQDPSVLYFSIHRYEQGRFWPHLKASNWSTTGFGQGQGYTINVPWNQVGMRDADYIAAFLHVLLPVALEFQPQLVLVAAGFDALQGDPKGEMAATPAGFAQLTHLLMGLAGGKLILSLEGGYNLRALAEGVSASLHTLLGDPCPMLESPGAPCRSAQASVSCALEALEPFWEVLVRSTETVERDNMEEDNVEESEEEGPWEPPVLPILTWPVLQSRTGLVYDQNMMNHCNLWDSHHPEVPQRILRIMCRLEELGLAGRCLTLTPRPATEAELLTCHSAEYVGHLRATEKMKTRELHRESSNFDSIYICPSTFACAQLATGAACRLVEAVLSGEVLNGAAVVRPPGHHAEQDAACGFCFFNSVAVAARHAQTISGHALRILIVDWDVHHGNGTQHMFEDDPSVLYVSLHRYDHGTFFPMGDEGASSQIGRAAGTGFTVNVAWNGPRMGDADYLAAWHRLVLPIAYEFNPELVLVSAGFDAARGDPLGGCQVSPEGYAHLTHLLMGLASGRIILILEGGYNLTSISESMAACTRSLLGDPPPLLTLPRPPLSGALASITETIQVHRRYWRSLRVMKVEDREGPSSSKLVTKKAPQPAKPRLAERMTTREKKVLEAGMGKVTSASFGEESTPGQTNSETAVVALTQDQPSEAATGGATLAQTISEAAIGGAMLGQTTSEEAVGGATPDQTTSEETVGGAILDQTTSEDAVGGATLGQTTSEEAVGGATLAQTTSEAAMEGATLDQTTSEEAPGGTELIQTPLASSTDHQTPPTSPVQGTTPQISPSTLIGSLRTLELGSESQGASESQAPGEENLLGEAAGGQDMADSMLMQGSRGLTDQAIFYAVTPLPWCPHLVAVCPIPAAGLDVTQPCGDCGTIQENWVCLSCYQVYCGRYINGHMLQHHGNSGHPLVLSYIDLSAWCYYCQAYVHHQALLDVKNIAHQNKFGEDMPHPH
Outline: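 HeLa cells (8000/well, MEM with 10% FBS) given compound 24 h (histone) or 6 h (tubulin). Fixed in 4% paraformaldehyde, permeabilized with 0.5% Triton X-100, stained with anti-acetyl-lysine or anti-acetyl-tubulin and Alexa 488 secondary plus Hoechst. Imaged at nine sites per well, 20×; percent inhibition relative to 0.2% DMSO controls.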

[2] = molecular target: 72 kDa type IV collagenase (Homo sapiens) (UniProt P08253); assay: Inhibition of MMP2 (unknown origin)
Chain of 72 kDa type IV collagenase (Homo sapiens) (P08253 110-660 limits assumed): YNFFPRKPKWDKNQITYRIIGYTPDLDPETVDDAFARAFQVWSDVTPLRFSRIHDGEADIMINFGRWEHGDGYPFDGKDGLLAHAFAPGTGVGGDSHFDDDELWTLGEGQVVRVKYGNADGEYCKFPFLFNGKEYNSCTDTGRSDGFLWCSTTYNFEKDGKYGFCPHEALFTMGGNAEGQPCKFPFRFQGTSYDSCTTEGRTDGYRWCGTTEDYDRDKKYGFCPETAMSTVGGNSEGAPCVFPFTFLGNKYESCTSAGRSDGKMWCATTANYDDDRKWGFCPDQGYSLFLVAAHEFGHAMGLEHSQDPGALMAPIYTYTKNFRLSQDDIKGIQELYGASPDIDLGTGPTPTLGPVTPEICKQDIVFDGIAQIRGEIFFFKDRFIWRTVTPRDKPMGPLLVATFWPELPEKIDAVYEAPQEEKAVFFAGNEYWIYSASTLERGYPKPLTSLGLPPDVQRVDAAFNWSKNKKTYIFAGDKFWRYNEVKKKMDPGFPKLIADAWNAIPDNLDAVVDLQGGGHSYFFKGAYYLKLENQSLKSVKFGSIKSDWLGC

[3] = Permeability in human Caco2 cells at pH 7.4; type: ADME, cell-based; conditions: Caco-2, pH 7.4, read-out: permeability
[4] = molecular target: T3, Matrix metalloproteinase-17 (Homo sapiens) (UniProt Q9ULZ9); assay: Inhibition of MMP4 (unknown origin)
T3 sequence (whole entry): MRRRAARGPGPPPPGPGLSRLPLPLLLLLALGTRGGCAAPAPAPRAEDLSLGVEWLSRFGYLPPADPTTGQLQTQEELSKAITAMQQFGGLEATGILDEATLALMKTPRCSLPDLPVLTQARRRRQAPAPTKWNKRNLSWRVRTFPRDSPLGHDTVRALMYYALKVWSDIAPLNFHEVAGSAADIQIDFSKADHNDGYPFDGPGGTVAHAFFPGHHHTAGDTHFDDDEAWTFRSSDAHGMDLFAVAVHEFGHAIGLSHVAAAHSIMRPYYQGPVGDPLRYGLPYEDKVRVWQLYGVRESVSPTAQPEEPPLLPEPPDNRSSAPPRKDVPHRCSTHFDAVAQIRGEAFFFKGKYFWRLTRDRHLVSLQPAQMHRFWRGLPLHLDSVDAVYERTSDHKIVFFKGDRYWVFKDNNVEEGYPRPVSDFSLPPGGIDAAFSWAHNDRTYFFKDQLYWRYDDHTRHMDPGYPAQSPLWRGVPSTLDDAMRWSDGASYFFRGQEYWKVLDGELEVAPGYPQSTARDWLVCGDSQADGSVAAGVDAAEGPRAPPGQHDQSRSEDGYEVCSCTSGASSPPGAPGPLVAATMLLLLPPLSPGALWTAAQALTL

[5] = Efflux ratio of permeability in human Caco2 cells at pH 7.4; type: ADME, cell-based; conditions: Caco-2, pH 7.4
[6] = Aqueous thermodynamic solubility of the compound in potassium phosphate monobasic buffer at pH 7.5 after 24 hrs by LC-MS analysis; type: physicochemical; conditions: read-out: Therm_solubility
[7] = molecular target: Matrix metalloproteinase-9 (Homo sapiens) (UniProt P14780); assay: Inhibition of MMP9 (unknown origin)
Chain of Matrix metalloproteinase-9 (Homo sapiens) (P14780 whole entry): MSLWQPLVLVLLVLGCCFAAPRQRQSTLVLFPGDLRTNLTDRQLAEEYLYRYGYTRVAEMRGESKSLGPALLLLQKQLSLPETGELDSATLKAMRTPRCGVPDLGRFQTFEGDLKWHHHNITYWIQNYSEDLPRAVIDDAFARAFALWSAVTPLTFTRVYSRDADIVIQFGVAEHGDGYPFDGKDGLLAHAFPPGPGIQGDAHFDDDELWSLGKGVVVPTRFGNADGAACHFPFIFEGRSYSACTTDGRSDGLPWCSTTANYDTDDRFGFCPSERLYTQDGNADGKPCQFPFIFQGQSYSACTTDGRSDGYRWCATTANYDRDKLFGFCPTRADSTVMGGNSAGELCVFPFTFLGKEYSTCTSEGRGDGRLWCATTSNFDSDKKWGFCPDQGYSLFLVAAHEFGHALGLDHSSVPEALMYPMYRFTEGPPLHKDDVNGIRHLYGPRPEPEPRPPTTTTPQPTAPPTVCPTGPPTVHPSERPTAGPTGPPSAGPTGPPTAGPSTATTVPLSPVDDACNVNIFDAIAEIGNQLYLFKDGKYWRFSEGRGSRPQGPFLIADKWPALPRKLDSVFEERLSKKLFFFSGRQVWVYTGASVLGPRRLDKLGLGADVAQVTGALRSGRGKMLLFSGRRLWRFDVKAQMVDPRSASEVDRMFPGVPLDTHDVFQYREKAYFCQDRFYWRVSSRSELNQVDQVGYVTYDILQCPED

Ratio IC50 (Homo sapiens)	IC50 (Histone deacetylase 11) [µM]	SMILES	other results
40	> 50	Cn1cccc1C(=O)N1Cc2ccc(C(=O)NO)cc2C1	
40	> 50	Cn1cccc1C(=O)N1CCCc2cc(C(=O)NO)ccc2C1	
	> 50	Cn1cccc1C(=O)N1CCc2cc(C(=O)NO)ccc2C1	INH [2]: > 100 µM; Papp [3]: 22 ×10⁻⁶ cm/s; INH [4]: > 100 µM; efflux ratio [5]: 1.5; solubility thermodynamic at 24 h [6]: 2000 µM (≈ 599 µg/mL); INH [7]: > 100 µM

Second part, the compound before the results:

SMILES	Ratio IC50 (Homo sapiens)	IC50 (Histone deacetylase 11) [µM]	other results
Cn1cccc1C(=O)NCc1ccc(C(=O)NO)cc1	40		inhibition [1]: 26%
CC(C)(C)C(=O)N1CCc2cc(C(=O)NO)ccc2C1	40	> 50	
CC(C)(C)C(=O)N1Cc2ccc(C(=O)NO)cc2C1	40	> 50	
